BaF3 parental = parental Ba/F3 viability inhibition as JAK2V617F counter-screen; inhibition, % at 5.6 µM; CellTiter-Glo ATP luminescence; AID 1486; hit rate 1.1% among 220,000;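 active = inhibition above a per-campaign cutoff, the mean inhibition of all tested compounds plus 3 SD, cut at about 27% in these data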;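 note: 0% = DMSO wells and 100% = JAK Inhibitor I control wells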
IEC-6 tox = counter-screen for KLF5 inhibitors: cytotoxicity in IEC-6 cells; IEC-6 cytotoxicity, luminescence viability; inhibition, % at 5 µM; hit rate 0.78% among 290,000; in the data active = inhibition above about 22%;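 note: 0% = plate median of test compound wells and 100% = cytotoxic reference compound wells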
APP 5UTR inh = APP translation inhibition. SH-SY5Y APP 5'UTR-luciferase reporter, luminescence. inhibition, % at 2 µM. hit rate 0.82% among 190,000. AID 1285;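 active = inhibition above a set limit, derived from the sample mean plus 3 SD, cut at about 45% in these data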
MT stabilize HCS = microtubule stabilizers in HeLa cells | HeLa tubulin immunostaining HCS, 24 h; share of cells brighter than vehicle mean+2SD | % tubulin-high responders, % at 10 µM | hit rate 0.83% among 200,000 | AID 2205;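 active = plate Z-score above 3 for both tubulin-high and condensed-nucleus cell shares, with cell loss under 80%, at 10 µM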;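 note: anti alpha tubulin signal scored within the nucleus-defined area of each cell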
Ba/F3 V617F tox = reduce viability of Ba/F3 cells dependent on JAK2V617F; inhibition, % at 5.6 µM; Ba/F3 EpoR-JAK2V617F viability, ATP luminescence; hit rate 1.1% among 220,000;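 active = inhibition above the campaign mean plus 3 SD over all tested compounds, cut at about 24% in these data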;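 note: cytokine-independent growth of Ba/F3 cells driven by EpoR plus mutant JAK2; 0% = DMSO-treated cells and 100% = JAK inhibitor I control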
b-catenin transl = alters nuclear translocation of beta-catenin in HeLa cells. AID 1665. immunofluorescence imaging. hit rate 0.3% among 190,000. nuclear translocation activity, % at 5 µM;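 active = nuclear translocation activity above 50% at 5 µM, with a well cell count of 50 or more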;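 note: per-cell ratio of nuclear to cytoplasmic median beta-catenin stain intensity; plate controls were DMSO negative control for no effect and GSK-3 inhibitor IX positive control for full effect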
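test system = HeLa cells, endogenous beta-catenin | dosing = single 5 µM dose plus 0.02–20 µM confirmation series | times = compound treatment 24 h, 37°C, 5% CO2 | technique = beta-catenin immunofluorescence imaging with DAPI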
* = called active by the depositor; x = not tested or not shown. Hits are enriched below; roughly 2.2% of the tested compounds scored in any of these assays.

SMILES	BaF3 parental	IEC-6 tox	APP 5UTR inh	MT stabilize HCS	Ba/F3 V617F tox	b-catenin transl
CCC(=NC)C1=C(O)CC(c2ccccc2)CC1=O (centres undefined)	x	-6	x	x	x	x
O=C(COc1ccccc1[N+](=O)[O-])N/N=C/C=C/c1ccco1	95*	-5	-15	4	3	-1
CNc1nc(SC)nc2ccccc12	-2	7	-4	4	-2	1
CCCOc1ccc(CSc2nc3ccccc3[nH]2)cc1	44*	8	-125	3	5	x
O=S(=O)(Nc1cccc2ccccc12)c1ccccc1	1	-4	x	x	-4	-1
CS(=O)(=O)c1ccc(Sc2nc3ccccc3s2)c([N+](=O)[O-])c1	45*	-3	19	4	66*	0
Cc1coc2cc3oc(=O)c(CCC(=O)NCCN4CCOCC4)c(C)c3cc12	x	0	x	x	x	x
CC(C)CCOc1ccc(C2CC(=O)N(C)C2=O)cc1 (centres undefined)	2	4	-29	2	-2	0
CCCc1c(CC)c(=N)c2ccccc2n1C	65*	6	-2	2	71*	-1
COc1cc(CN2CCN(CC#Cc3ccccc3)CC2CCO)cc(OC)c1 (centres undefined)	x	8	x	x	x	x
OCCN(CCO)CC(O)COc1ccc(Br)cc1 (centres undefined)	0	-6	x	x	-1	1
CCOc1ccc(OCc2ccc(C(=O)N/N=C(\C)c3ccccn3)cc2)cc1	8	-2	78*	11	5	5
Cc1ncc(CN2CCC(C(=O)Nc3ccc(-n4cccn4)cc3)CC2)s1	x	0	x	x	x	x
O=C(NCCc1csc(-c2cccnc2)n1)c1ccc(Br)o1	6	3	-2	2	-1	2
CC1=NN(c2ccc(C)cc2C)C(=O)C1C(c1cccc(O)c1)C1C(=O)N(c2ccc(C)cc2C)N=C1C (centres undefined)	1	-5	4	2	-2	1
O=S(=O)(NCCc1ccccc1)c1ccc(Br)cc1	x	1	x	x	x	x
CNC(=O)COc1ccc(S(=O)(=O)Nc2ccc(OC)cc2)cc1	90*	5	-42	3	1	-3
CCN(CC)CCn1c(=N)n(CC(O)COc2cccc(C)c2)c2ccccc21 (centres undefined)	12	0	0	3	13	-1
COc1cccc2sc(Nc3nc(-c4cc5ccccc5oc4=O)cs3)nc12	2	6	91*	18*	-3	122*
CCCn1c(=O)[nH]c(=O)c2c1nc(-c1cc([N+](=O)[O-])ccc1Cl)n2CCOC	x	6	x	x	x	x
Cc1noc(C)c1COc1cccc(C(=O)OC(C)C(=O)Nc2ccc3c(c2)OCO3)c1 (centres undefined)	3	1	42	26*	0	95*
CCCn1c(C2CCCN2c2nc(-c3cccc(Br)c3)cs2)nc2ccccc21 (centres undefined)	x	4	x	x	x	x
Cc1ccc(C)c(Cn2c3ccccc3c3cnn(CC(=O)NCCCN4CCOCC4)c(=O)c32)c1	x	-3	x	x	x	x
Cc1ccc(OCCNC(=O)C(=O)NCc2ccco2)cc1	5	0	5	17*	2	38
CCC1(C)OCC(Cn2c3ccccc3c3ccccc32)O1 (centres undefined)	0	1	-8	5	-3	63*
SMILES	BaF3 parental	IEC-6 tox	APP 5UTR inh	MT stabilize HCS	Ba/F3 V617F tox	b-catenin transl
O=C(NCC1CCCO1)C(c1ccncc1)N(Cc1cccs1)C(=O)Cn1nnc(-c2ccc(F)cc2)n1 (centres undefined)	-1	-3	48*	3	-4	-1
CN1CCc2c(sc3c2C(=O)NC(c2ccco2)N3)C1 (centres undefined)	30*	8	15	4	-2	-3
Cc1ccccc1-n1c(SCC(=O)N/N=C/c2sccc2C)nc2ccccc2c1=O	4	7	17	14*	-1	0
Cc1ccc(NS(=O)(=O)c2ccc(OCC(=O)NCc3cccnc3)cc2)cc1	2	6	3	4	1	2
COc1ccc(/C=N/n2cnnc2)cc1Cn1nc(C)c([N+](=O)[O-])c1C	-1	5	9	3	-4	1
O=C(OCCN1C(=O)c2cccc3c(N4CCOCC4)ccc(c23)C1=O)c1ccc(Cl)cc1Cl	0	-3	94*	16*	-3	80*
CCc1ccc(N/C(N)=N/c2nc(CSc3ccccn3)cc(=O)[nH]2)cc1	7	2	-4	17*	1	1
O=C1c2ccccc2NC(c2ccc(O)c(O)c2)N1c1ccccc1Cl (centres undefined)	x	4	x	x	x	x
CC(=O)N1CCCN(Cc2cn(-c3ccc(C)cc3)nc2-c2cccc(C)c2)CC1	41*	2	-6	2	0	4
O=C(N/N=C/c1ccccn1)c1cc(-c2ccncc2)nc2ccccc12	2	-2	27	12	-1	6
COc1ccc2[nH]c(=O)c(CN(CC3CCCO3)C(=O)Nc3ccccc3OC)cc2c1 (centres undefined)	3	2	14	40*	2	2
Cc1ccccc1CNc1nc(N)n(-c2ccccc2)n1	96*	6	0	3	-2	0
COc1ccc(/C=c2/sc3n(c2=O)C(c2ccccc2OC)C2=C(N=3)c3ccccc3CC2)cc1O (centres undefined)	29*	-2	84*	33*	11	1
CCOc1ccc(/C=N/NC(=O)c2c(C)n(C)c3ccc(OC)cc23)cc1	10	-4	8	17*	-1	2
Cc1ccc(N=Nc2ccc(O)c3ncccc23)cc1	11	1	78*	3	2	-4
Cc1ccc(N(C(=O)CNC(=O)c2ccco2)C(C(=O)NC2CCCCC2)c2ccncc2)c(C)c1 (centres undefined)	x	0	x	x	x	x
OC(CNCC(c1ccc(Cl)cc1Cl)c1c[nH]c2ccccc12)c1ccccc1 (centres undefined)	8	0	12	11*	2	-3
O=C(COc1ccccc1C(=O)Nc1ccccc1)c1ccc(Br)cc1	0	3	-9	4	-3	-6
CCOc1ccc(Nc2cc(=O)oc3ccccc23)cc1	2	-3	10	29*	-5	1
Nc1nccc(-c2cc(-c3ccc(Cl)cc3Cl)no2)n1	1	-6	x	x	0	-1
CC(C)NC(=O)N(Cc1ccccc1)Cc1cccs1	0	-10	x	x	-1	-4
O=C(Cn1cnc2ccccc21)Nc1ccc(SC(F)F)cc1	50*	10	15	2	36*	4
CCOc1ccc(C(=O)N(Cc2ccccc2)c2cccc(C)c2)cc1OC	x	-2	x	x	x	x

Source: PubChem (several laboratories)
